Assay results from ChEMBL document CHEMBL1268915, “Optimization of a series of dipeptides with a P3 threonine residue as non-covalent inhibitors of the chymotrypsin-like activity of the human 20S proteasome” (Bioorg Med Chem Lett, 2010).
The source made the active and inactive calls. The rule behind the calls is not given here.

Columns and labels:
[1] = Cytotoxicity against human Calu6 cells assessed as cellular ATP level after 72 hrs by luminescence-based ATPlite assay; type: cell-based, Calu-6; details: read-out: LC50
How it was run: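 Calu6 cells, 2000 per well, incubated with compound for 72 h. Viability read as cellular ATP by luminescence (ATPlite). Values are means of at least three independent experiments.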

[2] = Inhibition of chymotrypsin-like activity of human 20s proteasome beta-1 subunit in human erythrocyte assessed as hydrolysis of Ac-WLA-AMC fluorogenic substrate
[3] = molecular target: Prothrombin (Homo sapiens) (UniProt P00734); assay: Inhibition of human thrombin at 100 uM
[4] = molecular target: Procathepsin L (Homo sapiens) (UniProt P07711); assay: Inhibition of human cathepsin L at 100uM
Sequence of Procathepsin L (Homo sapiens) (P07711 114-333 limits assumed): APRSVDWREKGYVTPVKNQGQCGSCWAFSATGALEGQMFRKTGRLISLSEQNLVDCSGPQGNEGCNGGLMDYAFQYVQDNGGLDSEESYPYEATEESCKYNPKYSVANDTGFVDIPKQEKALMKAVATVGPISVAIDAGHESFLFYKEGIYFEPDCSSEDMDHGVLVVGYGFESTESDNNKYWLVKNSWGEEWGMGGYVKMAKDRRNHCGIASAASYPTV

[5] = (§1) Inhibition of TNF-alpha-induced NF-kappaB activation in human HEK293 cells after 3 hrs by luciferase reporter gene assay; type: cell-based; details: HEK293, 3 h
How it was run: (§2)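 NF-κB-luciferase reporter in HEK293 cells (10,000 per well). Cells were pre-incubated with compound for 1 h, then stimulated with 10 ng/ml TNF-α for 3 h with compound still present. IC50 and percentage inhibition were reported as means of at least three independent experiments.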

HEK293 = assay: as §1; type: cell-based; design: concentration or dose not given beside the values; details: dose or concentration not given here; how it was run: as §2
Trypsin (Homo sapiens) = Trypsin (Homo sapiens) (UniProt P07477+P07478+P35030); assay: Inhibition of human trypsin at 100 uM; type: protein assay
[6] = molecular target: T1, Calpain-1 catalytic subunit (Homo sapiens) (UniProt P07384); assay: Inhibition of human calpain 1 at 100 uM
T1 sequence (whole entry): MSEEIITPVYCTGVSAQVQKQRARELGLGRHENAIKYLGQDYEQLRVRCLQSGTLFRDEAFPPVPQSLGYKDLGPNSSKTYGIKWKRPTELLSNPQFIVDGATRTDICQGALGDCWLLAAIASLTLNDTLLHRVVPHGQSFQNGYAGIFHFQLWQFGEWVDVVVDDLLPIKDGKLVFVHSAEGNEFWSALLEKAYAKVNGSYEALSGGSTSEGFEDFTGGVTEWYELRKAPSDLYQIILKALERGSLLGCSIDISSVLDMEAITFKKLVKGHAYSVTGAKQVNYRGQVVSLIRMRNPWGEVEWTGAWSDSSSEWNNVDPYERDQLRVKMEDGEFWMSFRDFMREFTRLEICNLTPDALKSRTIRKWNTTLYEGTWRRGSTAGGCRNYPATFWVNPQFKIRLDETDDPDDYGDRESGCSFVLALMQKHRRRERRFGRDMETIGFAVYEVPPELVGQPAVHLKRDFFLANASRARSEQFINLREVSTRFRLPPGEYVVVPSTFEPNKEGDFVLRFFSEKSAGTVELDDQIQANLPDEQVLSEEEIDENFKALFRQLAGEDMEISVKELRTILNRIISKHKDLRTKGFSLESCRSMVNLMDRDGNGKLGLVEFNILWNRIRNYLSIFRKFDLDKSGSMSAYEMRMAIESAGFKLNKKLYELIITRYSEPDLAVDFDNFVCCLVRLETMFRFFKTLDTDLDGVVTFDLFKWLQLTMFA

[7] = Inhibition of chymotrypsin-like activity of human 20s proteasome beta5 subunit in human erythrocyte assessed as hydrolysis of Ac-WLA-AMC fluorogenic substrate
[8] = molecular target: Tissue-type plasminogen activator (Homo sapiens) (UniProt P00750); assay: Inhibition of tissue plasminogen activator at 100 uM
Sequence of Tissue-type plasminogen activator (Homo sapiens) (P00750 36-562 limits assumed): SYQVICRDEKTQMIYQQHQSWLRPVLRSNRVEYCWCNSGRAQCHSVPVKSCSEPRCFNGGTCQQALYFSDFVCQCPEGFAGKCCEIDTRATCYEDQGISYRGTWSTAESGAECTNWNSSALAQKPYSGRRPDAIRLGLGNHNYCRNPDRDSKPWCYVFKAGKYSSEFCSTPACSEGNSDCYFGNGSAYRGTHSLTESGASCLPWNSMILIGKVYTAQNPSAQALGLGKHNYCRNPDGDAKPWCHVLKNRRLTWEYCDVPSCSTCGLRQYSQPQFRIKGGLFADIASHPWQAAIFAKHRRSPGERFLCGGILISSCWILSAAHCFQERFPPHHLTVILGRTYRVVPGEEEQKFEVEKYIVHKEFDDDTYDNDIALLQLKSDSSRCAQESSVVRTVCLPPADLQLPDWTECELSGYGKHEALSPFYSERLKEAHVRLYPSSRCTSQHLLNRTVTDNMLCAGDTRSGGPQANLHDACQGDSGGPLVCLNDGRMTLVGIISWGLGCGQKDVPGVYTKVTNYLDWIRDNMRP

[9] = molecular target: Cathepsin B (Homo sapiens) (UniProt P07858); assay: Inhibition of human cathepsin B at 100uM
[10] = molecular target: Plasminogen (Homo sapiens) (UniProt P00747); assay: Inhibition of human plasmin at 100 uM
Sequence of Plasminogen (Homo sapiens) (P00747 97-580 limits assumed): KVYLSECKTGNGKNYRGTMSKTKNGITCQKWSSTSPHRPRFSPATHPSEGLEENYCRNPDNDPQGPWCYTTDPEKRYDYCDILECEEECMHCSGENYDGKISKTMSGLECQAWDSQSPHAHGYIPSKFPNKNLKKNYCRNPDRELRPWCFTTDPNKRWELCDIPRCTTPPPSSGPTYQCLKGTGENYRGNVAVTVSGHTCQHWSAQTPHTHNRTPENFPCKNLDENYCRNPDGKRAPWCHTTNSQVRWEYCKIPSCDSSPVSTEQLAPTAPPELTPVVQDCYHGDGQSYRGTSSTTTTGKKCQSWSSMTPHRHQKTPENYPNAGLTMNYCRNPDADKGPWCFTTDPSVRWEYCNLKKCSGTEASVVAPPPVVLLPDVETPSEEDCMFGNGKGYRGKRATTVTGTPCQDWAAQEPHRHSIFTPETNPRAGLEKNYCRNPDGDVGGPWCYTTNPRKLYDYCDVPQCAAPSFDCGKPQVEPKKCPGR
Sequence of Plasminogen (Homo sapiens) (P00747 581-810 limits assumed): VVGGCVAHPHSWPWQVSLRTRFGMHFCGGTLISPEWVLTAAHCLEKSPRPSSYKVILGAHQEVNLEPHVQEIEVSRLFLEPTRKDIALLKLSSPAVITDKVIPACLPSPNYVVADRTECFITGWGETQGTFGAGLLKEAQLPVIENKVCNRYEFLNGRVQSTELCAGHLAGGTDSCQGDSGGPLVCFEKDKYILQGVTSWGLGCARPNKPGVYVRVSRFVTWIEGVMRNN

[11] = Inhibition of chymotrypsin-like activity of human 20s proteasome beta2 subunit in human erythrocyte assessed as hydrolysis of Ac-WLA-AMC fluorogenic substrate
Homo sapiens [12] = species on record: Homo sapiens; assay: Inhibition of human chymotrypsin at 100 uM
[13] = molecular target: T2, Coagulation factor XII (Homo sapiens) (UniProt P00748); assay: Inhibition of human coagulation factor beta 12a at 100 uM
T2 sequence (whole entry): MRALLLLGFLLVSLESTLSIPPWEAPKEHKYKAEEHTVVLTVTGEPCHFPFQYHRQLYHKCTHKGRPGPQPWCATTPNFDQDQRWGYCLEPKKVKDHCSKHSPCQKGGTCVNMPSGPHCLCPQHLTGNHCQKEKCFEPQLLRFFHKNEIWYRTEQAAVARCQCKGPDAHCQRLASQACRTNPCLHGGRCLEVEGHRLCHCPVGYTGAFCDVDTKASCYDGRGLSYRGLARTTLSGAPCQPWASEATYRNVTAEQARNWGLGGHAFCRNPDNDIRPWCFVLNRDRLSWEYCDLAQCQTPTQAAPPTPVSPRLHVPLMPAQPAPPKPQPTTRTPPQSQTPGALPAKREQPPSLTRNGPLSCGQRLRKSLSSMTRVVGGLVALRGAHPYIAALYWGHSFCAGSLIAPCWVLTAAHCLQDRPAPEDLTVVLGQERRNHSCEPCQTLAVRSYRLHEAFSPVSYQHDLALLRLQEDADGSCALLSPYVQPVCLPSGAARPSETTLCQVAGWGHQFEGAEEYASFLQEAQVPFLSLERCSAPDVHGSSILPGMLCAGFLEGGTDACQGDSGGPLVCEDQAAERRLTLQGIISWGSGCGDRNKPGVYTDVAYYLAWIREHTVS

Homo sapiens [14] = species on record: Homo sapiens; assay: Inhibition of human elastase at 100 uM

SMILES: C=CCNC(=O)[C@H](CCc1ccccc1)NC(=O)[C@@H](NC(=O)c1ccc(OCc2ccccc2)cc1)[C@@H](C)O
- CC50 at 72 h [1]: 2800 nM
- IC50 [2]: > 20 µM
- inhibition [3]: Active
- inhibition [4]: Active
- IC50 [5]: 880 nM
- inhibition (HEK293): 99%
- inhibition (Trypsin (Homo sapiens)): Active
- inhibition [6]: Active
- IC50 [7]: 100 nM
- inhibition [8]: Active
- inhibition [9]: Active
- inhibition [10]: Active
- IC50 [11]: > 20 µM
- inhibition (Homo sapiens [12]): Active
- inhibition [13]: Active
- inhibition (Homo sapiens [14]): Active

SMILES: Cc1ccc(CNC(=O)[C@H](CCc2ccccc2)NC(=O)[C@H](CCc2ccccc2)NC(=O)Cc2cccc(Oc3ccccc3)c2)cc1
- CC50 at 72 h [1]: > 25000 nM
- IC50 [2]: > 20 µM
- inhibition [3]: Active
- inhibition [4]: Active
- IC50 [5]: > 50000 nM
- inhibition (HEK293): 28%
- inhibition (Trypsin (Homo sapiens)): Active
- inhibition [6]: Active
- IC50 [7]: 1100 nM
- inhibition [8]: Active
- inhibition [9]: Active
- inhibition [10]: Active
- IC50 [11]: > 20 µM
- inhibition (Homo sapiens [12]): Active
- inhibition [13]: Active
- inhibition (Homo sapiens [14]): Active

SMILES: Cc1ccc(CNC(=O)[C@H](CCc2ccccc2)NC(=O)[C@@H](NCc2ccc(OCc3ccccc3)cc2)[C@@H](C)O)cc1
- CC50 at 72 h [1]: 14000 nM
- IC50 [2]: > 20 µM
- inhibition [3]: Active
- inhibition [4]: Active
- IC50 [5]: > 50000 nM
- inhibition (HEK293): 37%
- inhibition (Trypsin (Homo sapiens)): Active
- inhibition [6]: Active
- IC50 [7]: 3100 nM
- inhibition [8]: Active
- inhibition [9]: Active
- inhibition [10]: Active
- IC50 [11]: > 20 µM
- inhibition (Homo sapiens [12]): Active
- inhibition [13]: Active
- inhibition (Homo sapiens [14]): Active

SMILES: C[C@@H](O)[C@H](NC(=O)c1ccc(OCc2ccccc2)cc1)C(=O)N[C@@H](CCc1ccccc1)C(=O)NCc1ccccc1Cl
- CC50 at 72 h [1]: 290 nM
- IC50 [2]: > 20 µM
- inhibition [3]: Active
- inhibition [4]: Active
- IC50 [5]: 29 nM
- inhibition (HEK293): 87%
- inhibition (Trypsin (Homo sapiens)): Active
- inhibition [6]: Active
- IC50 [7]: 13 nM
- inhibition [8]: Active
- inhibition [9]: Active
- inhibition [10]: Active
- IC50 [11]: > 20 µM
- inhibition (Homo sapiens [12]): Active
- inhibition [13]: Active
- inhibition (Homo sapiens [14]): Active

SMILES: COc1ccc2c(c1)CC(C(=O)N[C@H](C(=O)N[C@@H](CCc1ccccc1)C(=O)NCc1ccc(C)cc1)[C@@H](C)O)CC2 (stereo partly specified)
- CC50 at 72 h [1]: 2300 nM
- IC50 [2]: > 20 µM
- inhibition [3]: Active
- inhibition [4]: Active
- IC50 [5]: 95 nM
- inhibition (HEK293): 89%
- inhibition (Trypsin (Homo sapiens)): Active
- inhibition [6]: Active
- IC50 [7]: 20 nM
- inhibition [8]: Active
- inhibition [9]: Active
- inhibition [10]: Active
- IC50 [11]: > 20 µM
- inhibition (Homo sapiens [12]): Active
- inhibition [13]: Active
- inhibition (Homo sapiens [14]): Active

SMILES: C[C@@H](O)[C@H](NC(=O)c1ccc(OCc2ccccc2)cc1)C(=O)N[C@@H](CCc1ccccc1)C(=O)N(C)Cc1ccccc1
- CC50 at 72 h [1]: 6600 nM
- IC50 [2]: > 20 µM
- inhibition [3]: Active
- inhibition [4]: Active
- IC50 [5]: 4400 nM
- inhibition (HEK293): 86%
- inhibition (Trypsin (Homo sapiens)): Active
- inhibition [6]: Active
- IC50 [7]: 9100 nM
- inhibition [8]: Active
- inhibition [9]: Active
- inhibition [10]: Active
- IC50 [11]: > 20 µM
- inhibition (Homo sapiens [12]): Active
- inhibition [13]: Active
- inhibition (Homo sapiens [14]): Active

SMILES: Cc1ccc(CNC(=O)[C@H](CCc2ccccc2)NC(=O)[C@@H](NC(=O)c2ccc(OCc3ccccc3)cc2)[C@@H](C)O)cc1
- CC50 at 72 h [1]: 380 nM
- IC50 [2]: > 20 µM
- inhibition [3]: Active
- inhibition [4]: Active
- IC50 [5]: 120 nM
- inhibition (HEK293): 81%
- inhibition (Trypsin (Homo sapiens)): Active
- inhibition [6]: Active
- IC50 [7]: 20 nM
- inhibition [8]: Active
- inhibition [9]: Active
- inhibition [10]: Active
- IC50 [11]: > 20 µM
- inhibition (Homo sapiens [12]): Active
- inhibition [13]: Active
- inhibition (Homo sapiens [14]): Active

SMILES: COC[C@H](NC(=O)Cc1cccc(OCc2ccccc2)c1)C(=O)N[C@@H](CCc1ccccc1)C(=O)NCc1ccc(C)cc1
- CC50 at 72 h [1]: 220 nM
- IC50 [2]: > 20 µM
- inhibition [3]: Active
- inhibition [4]: Active
- IC50 [5]: 340 nM
- inhibition (HEK293): 78%
- inhibition (Trypsin (Homo sapiens)): Active
- inhibition [6]: Active
- IC50 [7]: 74 nM
- inhibition [8]: Active
- inhibition [9]: Active
- inhibition [10]: Active
- IC50 [11]: > 20 µM
- inhibition (Homo sapiens [12]): Active
- inhibition [13]: Active
- inhibition (Homo sapiens [14]): Active

SMILES: Cc1ccc(CNC(=O)[C@H](CCc2ccccc2)NC(=O)[C@@H](NC(=O)C(=O)c2c[nH]c3ccccc23)[C@@H](C)O)cc1
- CC50 at 72 h [1]: 136 nM
- IC50 [2]: > 20 µM
- inhibition [3]: Active
- inhibition [4]: Active
- IC50 [5]: 90 nM
- inhibition (HEK293): 100%
- inhibition (Trypsin (Homo sapiens)): Active
- inhibition [6]: Active
- IC50 [7]: 7.3 nM
- inhibition [8]: Active
- inhibition [9]: Active
- inhibition [10]: Active
- IC50 [11]: > 20 µM
- inhibition (Homo sapiens [12]): Active
- inhibition [13]: Active
- inhibition (Homo sapiens [14]): Active

SMILES: Cc1ccc(CNC(=O)[C@H](CCc2ccccc2)NC(=O)[C@H](CCc2ccccc2)NC(=O)[C@H](CCc2ccccc2)NC(=O)c2cnc(C)cn2)cc1
- CC50 at 72 h [1]: 140 nM
- IC50 [2]: > 20 µM
- inhibition [3]: Active
- inhibition [4]: Active
- IC50 [5]: 47 nM
- inhibition (HEK293): 79%
- inhibition (Trypsin (Homo sapiens)): Active
- inhibition [6]: Active
- IC50 [7]: 16 nM
- inhibition [8]: Active
- inhibition [9]: Active
- inhibition [10]: Active
- IC50 [11]: > 20 µM
- inhibition (Homo sapiens [12]): Active
- inhibition [13]: Active
- inhibition (Homo sapiens [14]): Active

SMILES: Cc1ccc(CNC(=O)[C@H](CCc2ccccc2)NC(=O)[C@@H](NC(=O)Cc2cccc(Oc3ccccc3)c2)[C@@H](C)O)cc1
- CC50 at 72 h [1]: 15000 nM
- IC50 [2]: > 20 µM
- inhibition [3]: Active
- inhibition [4]: Active
- IC50 [5]: 24000 nM
- inhibition (HEK293): 30%
- inhibition (Trypsin (Homo sapiens)): Active
- inhibition [6]: Active
- IC50 [7]: 450 nM
- inhibition [8]: Active
- inhibition [9]: Active
- inhibition [10]: Active
- IC50 [11]: > 20 µM
- inhibition (Homo sapiens [12]): Active
- inhibition [13]: Active
- inhibition (Homo sapiens [14]): Active
